Assay: Total drug recovery in healthy human at 1500 mg, iv infusion for 1 hr as single dose after 48 hrs
Assay type: ADME, organism-based
Conditions: in vivo, read-out: Drug recovery
Outline: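 Six healthy adult males, fasted ≥10 h, got one 1500 mg [14C]GSK2251052 dose ([…], 0.56 MBq) as a constant-rate 1-h IV infusion in 0.9% NaCl. Urine was collected at 0–6, 6–12 and 12–24 h, then in 24-h blocks to 336 h; feces in 24-h blocks. Urine was counted directly by LSC; feces were homogenized and combusted in duplicate before LSC. Cumulative recovery is given as mean % of dose.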

**Q.** For `Cl.N[14CH2][C@H]1OB(O)c2c(OCCCO)cccc21`, which dose excreted at 48 h is on record?
**A.** The dose excreted at 48 h was 70.5%.

From ChEMBL document CHEMBL3526029, “Disposition and metabolism of GSK2251052 in humans: a novel boron-containing antibiotic” (Drug Metab Dispos, 2013)
